Measurements: ChEMBL document CHEMBL1152242, “Aldehydic components of cinnamon bark extract suppresses RANKL-induced osteoclastogenesis through NFATc1 downregulation” (Bioorg Med Chem, 2008)
The source made the active and inactive calls. No cut-off for these calls is given here.

Tests used:
[1] = system: RAW264.7; test: Inhibition of multinucleated cell formation in RANKL-stimulated mouse RAW264.7 cells after 3 days by TRAP staining; assay type: functional, cell-based
How it was run: (§1)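 RAW264.7 cells in α-MEM with RANKL, with or without compound, cultured 3 days at 37 °C, 5% CO2. Fixed in acetone/citrate for 30 s, then TRAP-stained with a kit. TRAP+ cells with ≥4 nuclei scored as MNCs by light microscopy, counting four fields, repeated four times. Relative MNC number reported as mean ± SD of triplicates; ANOVA with Dunnett's test.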

[2] = system: RAW264.7; test: Inhibition of NFATc1 expression in RANKL-stimulated mouse RAW264.7 cells after 48 hrs by immunoblotting; assay type: functional, cell-based
How it was run: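 RAW264.7 cells in α-MEM cultured with RANKL plus test compound for 48 h. Lysates in HEPES pH 7.8/NaCl/EDTA/MgCl2/DTT buffer with protease inhibitors, run on 8% SDS-PAGE and transferred to nitrocellulose. Blocked in 5% milk/PBS-Tween, then anti-NFATc1 primary overnight at 4 °C with GAPDH as loading control. Detected with HRP secondary and ECL.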

[3] = system: RAW264.7; test: Inhibition of osteoclastogenesis in RANKL-stimulated mouse RAW264.7 cells at 1 to 2 uM; assay type: functional, cell-based
[4] = system: RAW264.7; test: Inhibition of bone resorption by mature osteoclast in RANKL-stimulated mouse RAW264.7 cells at 2 uM pretreated for 1 hr measured after 8 days; assay type: functional
How it was run: (§2)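 RAW264.7 cells pretreated with compound for 1 h, then RANKL (50 ng/ml) added on calcium phosphate apatite-coated plates. Incubated 8 days, then 5% sodium hypochlorite for 5 min, washed, dried and photographed. Total resorbed pit area (mm²) given as mean ± SD of triplicates.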

[5] = biological target: T1, Nuclear factor of activated T-cells, cytoplasmic 1 (Mus musculus) (UniProt O88942); test: Inhibition of NFATc1 pathway in RANKL-stimulated mouse RAW264.7 cells at 1 to 2 uM; assay type: cell-based
T1 sequence (whole entry): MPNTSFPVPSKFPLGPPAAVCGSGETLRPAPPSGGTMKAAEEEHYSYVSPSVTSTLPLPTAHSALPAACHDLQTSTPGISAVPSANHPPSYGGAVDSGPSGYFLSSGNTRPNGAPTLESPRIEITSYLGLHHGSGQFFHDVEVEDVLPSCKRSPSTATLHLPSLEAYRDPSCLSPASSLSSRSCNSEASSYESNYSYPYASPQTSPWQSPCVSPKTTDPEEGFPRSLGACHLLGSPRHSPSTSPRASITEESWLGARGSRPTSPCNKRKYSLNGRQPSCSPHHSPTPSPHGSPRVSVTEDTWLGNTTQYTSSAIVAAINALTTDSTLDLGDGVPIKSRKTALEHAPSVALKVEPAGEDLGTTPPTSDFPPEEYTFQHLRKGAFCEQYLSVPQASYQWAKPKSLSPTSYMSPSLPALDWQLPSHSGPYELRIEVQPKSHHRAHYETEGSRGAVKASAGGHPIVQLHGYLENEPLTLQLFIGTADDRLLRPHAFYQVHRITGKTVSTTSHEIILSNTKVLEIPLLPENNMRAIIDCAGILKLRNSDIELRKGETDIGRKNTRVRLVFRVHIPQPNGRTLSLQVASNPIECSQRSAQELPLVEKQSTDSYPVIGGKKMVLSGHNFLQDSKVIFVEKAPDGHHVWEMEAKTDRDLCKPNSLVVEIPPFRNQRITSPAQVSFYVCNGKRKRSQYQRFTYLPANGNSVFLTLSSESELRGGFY

[6] = system: RAW264.7; test: Inhibition of multinucleated cell formation in RANKL-stimulated mouse RAW264.7 cells at 0.5 to 2 uM after 3 days by TRAP staining; assay type: functional, cell-based; how it was run: as §1
[7] = system: RAW264.7; test: Inhibition of NF-kappaB activation transfected in RANKL-stimulated mouse RAW264.7 cells at 1 to 2 uM; assay type: cell-based
[8] = Inhibition of NF-kappaB transfected in LPS-stimulated mouse RAW264.7 cells; assay type: cell-based
[9] = system: RAW264.7; test: Inhibition of bone resorption by mature osteoclast in RANKL-stimulated mouse RAW264.7 cells pretreated for 1 hr measured after 8 days; assay type: functional, cell-based; how it was run: as §2

## OC/C=C/c1ccccc1
[1]
  Activity: inactive

## COc1ccccc1/C=C/C=O
[2]
  Activity: Active
[3]
  Activity: Active
[4]
  inhibition at 2 µM: 95%
[5]
  Activity: Active
[6]
  Activity: Active
[7]
  Activity: inactive
[8]
  IC50: 31 µM
[9]
  Activity: Active

## O=C/C=C/c1ccccc1 [CINNAMALDEHYDE]
[2]
  Activity: Active
[6]
  Activity: Active
[8]
  IC50: 43 µM
[9]
  Activity: Active

## O=C(O)/C=C/c1ccccc1
[1]
  Activity: inactive
